From ChEMBL document CHEMBL4311940, “Design, Synthesis, and Biological Evaluation of 4-Methyl Quinazoline Derivatives as Anticancer Agents Simultaneously Targeting Phosphoinositide 3-Kinases and Histone Deacetylases” (J Med Chem, 2019)
Activity calls are given as the source filed them. The calls are words filed in the database; no cut-off is given here.

How the values were obtained:
HCT-116 [1] = assay: Antiproliferative activity against human HCT116 cells after 96 hrs by MTT assay; type: functional, cell-based; conditions: HCT-116, 96 h
HCT-116 [2] = assay: Induction of apoptosis in human HCT116 cells assessed as live cells at 500 nM after 48 hrs by Annexin V-FITC/propidium iodide staining-based flow cytometric analysis (reference value: 89.6%); type: functional
HCT-116 [3] = assay: Induction of apoptosis in human HCT116 cells assessed as early apoptotic cells at 500 nM after 48 hrs by Annexin V-FITC/propidium iodide staining-based flow cytometric analysis (reference value: 1.33%); type: functional
HCT-116 [4] = assay: Induction of apoptosis in human HCT116 cells assessed as late apoptotic cells at 500 nM after 48 hrs by Annexin V-FITC/propidium iodide staining-based flow cytometric analysis (reference value: 3.87%); type: functional
HCT-116 [5] = assay: Induction of apoptosis in human HCT116 cells assessed as necrotic cells at 500 nM after 48 hrs by Annexin V-FITC/propidium iodide staining-based flow cytometric analysis (reference value: 5.23%); type: functional
HCT-116 [6] = assay: Induction of cell cycle arrest in human HCT116 cells assessed as accumulation at G2/M phase at 500 nM after 24 hrs by propidium iodide/RNase staining-based FACS analysis; type: functional
Outline: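 HCT116 cells cultured overnight in 6-well plates, exposed to compound at various concentrations for 24 h; FxCycle PI/RNase staining and flow cytometry for cell cycle phase distribution.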

THP-1 = assay: Antiproliferative activity against human THP1 cells after 96 hrs by MTT assay; type: functional, cell-based; conditions: THP-1, 96 h
K562 = assay: Antiproliferative activity against human K562 cells after 96 hrs by MTT assay; type: functional, cell-based; conditions: K562, 96 h
MCF7 = assay: Antiproliferative activity against human MCF7 cells after 96 hrs by MTT assay; type: functional, cell-based; conditions: MCF7, 96 h
MDA-MB-453 = assay: Antiproliferative activity against human MDA-MB-453 cells after 96 hrs by MTT assay; type: functional, cell-based; conditions: MDA-MB-453, 96 h
HCT-8 = assay: Antiproliferative activity against human HCT8 cells after 96 hrs by MTT assay; type: functional, cell-based; conditions: HCT-8, 96 h
U-87 MG = assay: Antiproliferative activity against human U87 cells after 96 hrs by MTT assay; type: functional, cell-based, U-87MG ATCC
NCI-H460 = assay: Antiproliferative activity against human NCI-H460 cells after 96 hrs by MTT assay; type: functional, cell-based; conditions: NCI-H460, 96 h
NCI-H1299 = assay: Antiproliferative activity against human NCI-H1299 cells after 96 hrs by MTT assay; type: functional, cell-based; conditions: NCI-H1299, 96 h
Capan-2 = assay: Antiproliferative activity against human Capan2 cells after 96 hrs by MTT assay; type: functional, cell-based; conditions: Capan-2, 96 h
SW1990 = assay: Antiproliferative activity against human SW1990 cells after 96 hrs by MTT assay; type: functional, cell-based; conditions: SW1990, 96 h
DU-145 = assay: Antiproliferative activity against human DU145 cells after 96 hrs by MTT assay; type: functional, cell-based; conditions: DU-145, 96 h
HGC-27 = assay: Antiproliferative activity against human HGC27 cells after 96 hrs by MTT assay; type: functional, cell-based; conditions: HGC-27, 96 h
HepG2 = assay: Antiproliferative activity against human HepG2 cells after 96 hrs by MTT assay; type: functional, cell-based; conditions: HepG2, 96 h
Huh-7 = assay: Antiproliferative activity against human HuH7 cells after 96 hrs by MTT assay; type: functional, cell-based; conditions: Huh-7, 96 h
Bel-7402 = assay: Antiproliferative activity against human Bel7402 cells after 96 hrs by MTT assay; type: functional, cell-based; conditions: Bel-7402, 96 h
Histone deacetylase 1 = Histone deacetylase 1 (Homo sapiens, UniProt Q13547); assay: Inhibition of recombinant C-terminal His/FLAG-tagged HDAC1 (unknown origin) expressed in baculovirus infected Sf9 insect cells using Ac-peptide as substrate preincubated for 15 mins followed by substrate addition and measured after 1 hr
[7] = target: Phosphatidylinositol 4,5-bisphosphate 3-kinase catalytic subunit alpha isoform (Homo sapiens, UniProt P42336); assay: Inhibition of recombinant human PI3Kalpha using PIP2 as substrate incubated for 1 hr by kinase-glo assay
HCT-116 [8] = assay: Potency index, ratio of IC50 for SAHA to test compound IC50 for human HCT116 cells; type: functional

Sequence of Phosphatidylinositol 4,5-bisphosphate 3-kinase catalytic subunit alpha isoform (P42336 whole entry, canonical isoform): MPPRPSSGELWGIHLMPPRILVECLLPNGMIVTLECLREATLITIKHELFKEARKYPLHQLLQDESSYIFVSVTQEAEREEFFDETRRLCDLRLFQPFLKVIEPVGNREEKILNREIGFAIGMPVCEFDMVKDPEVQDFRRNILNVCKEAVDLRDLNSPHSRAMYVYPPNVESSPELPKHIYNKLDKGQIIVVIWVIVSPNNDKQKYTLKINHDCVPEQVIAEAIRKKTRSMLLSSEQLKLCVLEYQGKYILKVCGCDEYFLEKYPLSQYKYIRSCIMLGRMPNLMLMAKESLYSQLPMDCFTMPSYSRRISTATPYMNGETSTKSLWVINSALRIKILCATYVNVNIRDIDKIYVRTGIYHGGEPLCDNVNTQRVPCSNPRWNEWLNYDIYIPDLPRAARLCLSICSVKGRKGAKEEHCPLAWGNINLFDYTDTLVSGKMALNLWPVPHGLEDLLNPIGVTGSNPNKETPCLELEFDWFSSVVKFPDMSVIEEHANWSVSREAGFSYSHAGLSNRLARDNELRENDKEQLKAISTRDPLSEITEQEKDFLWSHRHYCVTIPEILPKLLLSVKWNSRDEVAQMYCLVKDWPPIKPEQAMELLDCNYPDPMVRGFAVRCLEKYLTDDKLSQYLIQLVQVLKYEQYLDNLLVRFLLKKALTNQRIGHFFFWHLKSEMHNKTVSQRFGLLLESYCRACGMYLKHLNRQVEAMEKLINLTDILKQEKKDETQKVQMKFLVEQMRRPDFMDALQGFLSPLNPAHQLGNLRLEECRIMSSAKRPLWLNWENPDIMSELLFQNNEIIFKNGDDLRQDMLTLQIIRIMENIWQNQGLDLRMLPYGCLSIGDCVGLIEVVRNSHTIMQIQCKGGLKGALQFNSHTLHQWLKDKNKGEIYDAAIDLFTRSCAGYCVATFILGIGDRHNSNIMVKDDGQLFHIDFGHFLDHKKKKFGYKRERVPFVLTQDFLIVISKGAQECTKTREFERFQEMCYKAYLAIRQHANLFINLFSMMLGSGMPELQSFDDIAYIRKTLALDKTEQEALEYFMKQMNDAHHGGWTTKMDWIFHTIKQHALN
Sequence of Histone deacetylase 1 (Q13547 whole entry, canonical isoform): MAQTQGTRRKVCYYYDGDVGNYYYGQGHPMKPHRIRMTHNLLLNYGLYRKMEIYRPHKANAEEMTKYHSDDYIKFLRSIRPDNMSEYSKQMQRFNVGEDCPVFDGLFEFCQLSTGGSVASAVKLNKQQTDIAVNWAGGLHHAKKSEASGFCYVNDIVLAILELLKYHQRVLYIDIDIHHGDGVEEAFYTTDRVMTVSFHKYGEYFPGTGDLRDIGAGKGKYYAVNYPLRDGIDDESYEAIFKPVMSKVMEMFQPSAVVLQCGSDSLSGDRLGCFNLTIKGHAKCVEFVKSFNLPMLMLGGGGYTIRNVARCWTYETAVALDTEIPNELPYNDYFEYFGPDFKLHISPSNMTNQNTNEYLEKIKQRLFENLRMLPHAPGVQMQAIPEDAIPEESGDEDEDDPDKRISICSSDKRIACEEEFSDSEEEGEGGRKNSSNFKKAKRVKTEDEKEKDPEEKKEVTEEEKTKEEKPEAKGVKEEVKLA

Row | IC50 (HCT-116 [1]) [nM] | IC50 (Histone deacetylase 1) [nM] | IC50 [7] [nM] | SMILES | also measured
1 | 1300 | – | – | Nc1cc(C(F)(F)F)c(-c2cc(N3CCOCC3)nc(N3CCOCC3)n2)cn1 [BUPARLISIB] | Activity (HCT-116 [2]): 84.7%; Activity (HCT-116 [3]): 5.22%; Activity (HCT-116 [4]): 6.61%; Activity (HCT-116 [5]): 3.46%; Activity (HCT-116 [6]): Active; IC50 (THP-1): 12000 nM; IC50 (K562): 7900 nM; IC50 (MCF7): 5700 nM; IC50 (MDA-MB-453): 370 nM; IC50 (HCT-8): 1700 nM; IC50 (U-87 MG): 4800 nM; IC50 (NCI-H460): 3200 nM; IC50 (NCI-H1299): 3600 nM; IC50 (Capan-2): 42000 nM; IC50 (SW1990): 1300 nM; IC50 (DU-145): 45000 nM; IC50 (HGC-27): 990 nM; IC50 (HepG2): 3200 nM; IC50 (Huh-7): 2000 nM; IC50 (Bel-7402): 13000 nM
2 | 530 | 1.7 | 1.8 | COc1ncc(-c2cc(OCCN(C)c3ncc(C(=O)NO)cn3)c3ncnc(C)c3c2)cc1NS(=O)(=O)c1ccc(F)cc1F | –
3 | 30 | 1.3 | 73 | COc1ncc(-c2cc(OCCN(C)c3ncc(C(=O)NO)cn3)c3ncnc(C)c3c2)cc1F | –
4 | 7200 | 6.3 | 0.69 | COc1ncc(-c2cc(OCCCCCCC(=O)NO)c3ncnc(C)c3c2)cc1NS(=O)(=O)c1ccc(F)cc1F | –
5 | 9300 | 11 | 41 | COc1ncc(-c2cc(OCCCCNc3ncc(C(=O)NO)cn3)c3ncnc(C)c3c2)cc1F | –
6 | 22 | 2.1 | 195 | CCN(CCOc1cc(-c2ccc(OC)nc2)cc2c(C)ncnc12)c1ncc(C(=O)NO)cn1 | –
7 | 1400 | 84 | 51 | COc1ccc(-c2cc(OCCCCC(=O)NO)c3ncnc(C)c3c2)cn1 | –
8 | > 10000 | 42 | 5.1 | COc1ncc(-c2cc(OCCCCCC(=O)NO)c3ncnc(C)c3c2)cc1NS(C)(=O)=O | –
9 | 100 | 2.5 | 213 | COc1ccc(-c2cc(OCCCN(C)c3ncc(C(=O)NO)cn3)c3ncnc(C)c3c2)cn1 | –
10 | 11000 | 4.9 | 4 | COc1ncc(-c2cc(OCCCCCCCCC(=O)NO)c3ncnc(C)c3c2)cc1NS(C)(=O)=O | –
11 | 350 | 303 | 0.6 | COc1ncc(-c2cc(OCCCCC(=O)NO)c3ncnc(C)c3c2)cc1NS(=O)(=O)c1ccc(F)cc1F | –
12 | 4000 | 8.9 | 0.9 | COc1ncc(-c2cc(OCCCCCCCCC(=O)NO)c3ncnc(C)c3c2)cc1NS(=O)(=O)c1ccc(F)cc1F | –
13 | 800 | 3.7 | 143 | COc1ccc(-c2cc(OCCCCCCCC(=O)NO)c3ncnc(C)c3c2)cn1 | –
14 | 37000 | 1.3 | 2.3 | COc1ncc(-c2cc(OCCCCCCC(=O)NO)c3ncnc(C)c3c2)cc1NS(C)(=O)=O | –
15 | – | – | – | O=C(CCCCCCC(=O)Nc1ccccc1)NO [VORINOSTAT] | Activity (HCT-116 [2]): 87.7%; Activity (HCT-116 [3]): 2.72%; Activity (HCT-116 [4]): 5.21%; Activity (HCT-116 [5]): 4.33%; Activity (HCT-116 [6]): Active
16 | 250 | 3.3 | 48 | COc1ncc(-c2cc(OCCCCN(C)c3ncc(C(=O)NO)cn3)c3ncnc(C)c3c2)cc1F | –
17 | > 10000 | 37 | 1.3 | COc1ncc(-c2cc(OCCCC(=O)NO)c3ncnc(C)c3c2)cc1NS(=O)(=O)c1ccc(F)cc1F | –
18 | 1400 | 3.3 | 54 | COc1ncc(-c2cc(OCCCCCCCC(=O)NO)c3ncnc(C)c3c2)cc1F | –

Row | IC50 (HCT-116 [1]) [nM] | IC50 (Histone deacetylase 1) [nM] | IC50 [7] [nM] | SMILES | also measured
19 | 2900 | 11 | 1.1 | COc1ncc(-c2cc(OCCCN(C)c3ncc(C(=O)NO)cn3)c3ncnc(C)c3c2)cc1NS(=O)(=O)c1ccc(F)cc1F | –
20 | 39 | 2.6 | 72 | CCN(CCOc1cc(-c2cnc(OC)c(F)c2)cc2c(C)ncnc12)c1ncc(C(=O)NO)cn1 | –
21 | 140 | 1.3 | 102 | COc1ccc(-c2cc(OCCCCCCC(=O)NO)c3ncnc(C)c3c2)cn1 | Ratio IC50 (HCT-116 [8]): 10
22 | 540 | 39 | 0.66 | COc1ncc(-c2cc(OCCCCCC(=O)NO)c3ncnc(C)c3c2)cc1NS(=O)(=O)c1ccc(F)cc1F | –
23 | 580 | 2.2 | 116 | COc1ncc(-c2cc(OCCCCCCCCC(=O)NO)c3ncnc(C)c3c2)cc1F | –
24 | 96 | 2 | 43 | COc1ncc(-c2cc(OCCN(c3ncc(C(=O)NO)cn3)C(C)C)c3ncnc(C)c3c2)cc1F | –
25 | 4600 | 5.3 | 43 | COc1ncc(-c2cc(OCCNc3ncc(C(=O)NO)cn3)c3ncnc(C)c3c2)cc1F | –
26 | 1200 | 37 | 30 | COc1ncc(-c2cc(OCCCCCC(=O)NO)c3ncnc(C)c3c2)cc1F | –
27 | 540 | 30 | 58 | COc1ccc(-c2cc(OCCCCCC(=O)NO)c3ncnc(C)c3c2)cn1 | –
28 | 1500 | 1.8 | 0.63 | COc1ncc(-c2cc(OCCCCCCCC(=O)NO)c3ncnc(C)c3c2)cc1NS(=O)(=O)c1ccc(F)cc1F | –
29 | 760 | 3 | 162 | COc1ccc(-c2cc(OCCCCCCCCC(=O)NO)c3ncnc(C)c3c2)cn1 | –
30 | > 10000 | 166 | 68 | COc1ccc(-c2cc(OCC(=O)NO)c3ncnc(C)c3c2)cn1 | –
31 | 5 | – | – | COc1ccc(-c2nc(N3CCOCC3)c3sc(CN(C)c4ncc(C(=O)NO)cn4)cc3n2)cn1 [FIMEPINOSTAT] | IC50 (K562): 280 nM; IC50 (MCF7): 41 nM; IC50 (MDA-MB-453): 9 nM; IC50 (HCT-8): 5 nM; IC50 (U-87 MG): 7 nM; IC50 (NCI-H460): 150 nM; IC50 (NCI-H1299): 25 nM; IC50 (Capan-2): 7 nM; IC50 (SW1990): 180 nM; IC50 (DU-145): 560 nM; IC50 (HGC-27): 41 nM; IC50 (HepG2): 15 nM; IC50 (Huh-7): 560 nM; IC50 (Bel-7402): 13 nM
32 | 39 | 1.6 | 82 | COc1ccc(-c2cc(OCCN(c3ncc(C(=O)NO)cn3)C(C)C)c3ncnc(C)c3c2)cn1 | –
33 | 3400 | 2.1 | 3.9 | COc1ncc(-c2cc(OCCCCCCCC(=O)NO)c3ncnc(C)c3c2)cc1NS(C)(=O)=O | –
34 | 2100 | 4 | 43 | COc1ncc(-c2cc(OCCCNc3ncc(C(=O)NO)cn3)c3ncnc(C)c3c2)cc1F | –
35 | 82 | 2.4 | 94 | COc1ncc(-c2cc(OCCCN(C)c3ncc(C(=O)NO)cn3)c3ncnc(C)c3c2)cc1F | –
36 | > 10000 | 91 | 73 | COc1ccc(-c2cc(OCCCC(=O)NO)c3ncnc(C)c3c2)cn1 | –
